Measurements reported in ChEMBL document CHEMBL1151737, “Development and preclinical studies of broad-spectrum anti-HIV agent (3'R,4'R)-3-cyanomethyl-4-methyl-3',4'-di-O-(S)-camphanoyl-(+)-cis-khellactone (3-cyanomethyl-4-methyl-DCK)” (J Med Chem, 2008).
pEC50, pIC50: −log10 of the molar value.

Columns and labels:
[1] = system: Human immunodeficiency virus 1; assay: Antiviral activity against HIV1 3B infected in human H9 lymphocytes; format: functional, organism-based; conditions: Human immunodeficiency virus 1, 3B
H9 = assay: Cytotoxicity against human H9 cells; format: cell-based
[2] = Therapeutic index, ratio of IC50 for human H9 cells to EC50 for HIV1 3B; format: cell-based; conditions: read-out: Ratio IC50/EC50
[3] = system: Human immunodeficiency virus 1; assay: Antiviral activity against multidrug-resistant HIV1 with reverse transcriptase 41L, 74V, 184V, 210W, 215Y, ins SS, 98G mutation infected in human MT2 cells assessed as inhibition of p24 antigen production after 4 days by ELISA; format: functional, organism-based; conditions: Human immunodeficiency virus 1, MT2, 96 h
Summary of the method: (§1)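 MT-2 cells (1 × 10⁴) infected with HIV-1 (100 TCID50) in RPMI 1640 + 10% FBS with graded compound concentrations overnight; supernatant then replaced with compound-free medium. Day 4 post-infection supernatant lysed with 5% Triton X-100; p24 quantified by sandwich ELISA (HIVIG capture, anti-p24 mAb, TMB, A450) against recombinant p24 standard. Triplicate; EC50 from % inhibition of p24.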

[4] = system: Human immunodeficiency virus 1; assay: Antiviral activity against multidrug-resistant HIV1 with reverse transcriptase 41L, 67N, 210W, 215Y, 184V, 103N mutation infected in human MT2 cells assessed as inhibition of p24 antigen production after 4 days by ELISA; format: functional, organism-based; conditions: Human immunodeficiency virus 1, MT2, 96 h; summary of the method: as §1
[5] = system: Human immunodeficiency virus 1; assay: Antiviral activity against multidrug-resistant HIV1 with reverse transcriptase clone 7324-1 infected human MT2 cells assessed as inhibition of p24 antigen production after 4 days by ELISA; format: functional, organism-based; conditions: Human immunodeficiency virus 1, MT2, 96 h; summary of the method: as §1
Rattus norvegicus [6] = assay: AUC (0 to t) in Sprague-Dawley rat at 20 mg/kg, intragastric gavage; format: ADME, organism-based, Plasma; set-up: dose 20 mg/kg, route intragastric; conditions: in vivo, po
Summary of the method: (§2)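 Male Sprague-Dawley rats (180–200 g), n = 3, given 2 mg/kg i.v. or 20 mg/kg i.g. in 10% PEG400. Blood taken at 0–720 min, plasma stored at −20 °C. Plasma extracted by acetonitrile protein precipitation and analysed by LC-MS/MS against 5–5000 ng/mL standards. Non-compartmental analysis; F = dose-normalized oral AUC(0–t)/i.v. AUC(0–t). Mean ± SD.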

PBMC = assay: Cytotoxicity against human PBMC after 4 days by XTT assay; format: cell-based; conditions: 96 h
[7] = system: Human immunodeficiency virus 1; assay: Antiviral activity against HIV1 93BR020 isolate of subtype F with X4R5 tropism in human PBMC cells assessed as inhibition of p24 antigen production after 4 days by ELISA; format: functional, organism-based; conditions: Human immunodeficiency virus 1, PBMC, 96 h
[8] = system: Human immunodeficiency virus 1; assay: Antiviral activity against wild type HIV1 3B in human MT2 cells assessed as inhibition of p24 antigen production after 4 days by ELISA; format: functional, organism-based; conditions: Human immunodeficiency virus 1, 3B, MT2, 96 h
[9] = Ratio of EC50 for multidrug-resistant HIV1with reverse transcriptase clone 7324-1 to EC50 for wild type HIV1 3B; format: functional
Summary of the method: (§3)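 Fold change: EC50 against each multi-RT-resistant strain divided by EC50 against wild-type HIV-1 IIIB, both measured by p24 ELISA in MT-2 cells (4-day infection, triplicate).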

[10] = Clearance in Sprague-Dawley rat at 2 mg/kg, iv; format: ADME, organism-based; set-up: dose 2 mg/kg, route intravenous; conditions: in vivo; summary of the method: as §2
[11] = Volume of distribution in Sprague-Dawley rat at 2 mg/kg, iv; format: ADME, organism-based; set-up: dose 2 mg/kg, route intravenous; conditions: in vivo; summary of the method: as §2
[12] = system: Human immunodeficiency virus 1; assay: Antiviral activity against HIV1 BAL 93MW959 isolate of subtype C with R5 tropism in human PBMC cells assessed as inhibition of p24 antigen production after 4 days by ELISA; format: functional, organism-based; conditions: Human immunodeficiency virus 1, BAL, 96 h
Rattus norvegicus [13] = assay: Bioavailability in Sprague-Dawley rat at 20 mg/kg, intragastric gavage; format: ADME, organism-based; conditions: in vivo, po; summary of the method: as §2
[14] = Ratio of EC50 for multidrug-resistant HIV1 with reverse transcriptase 41L, 74V, 184V, 210W, 215Y, ins SS, 98G mutation to EC50 for wild type HIV1 3B; format: functional; summary of the method: as §3
[15] = system: Human immunodeficiency virus 1; assay: Antiviral activity against HIV1 BAL 92US657 isolate of subtype B with R5 tropism in human PBMC cells assessed as inhibition of p24 antigen production after 7 days by ELISA; conditions: Human immunodeficiency virus 1, BAL, 168 h
[16] = system: Human immunodeficiency virus 1; assay: Antiviral activity against HIV1 BAL 93MW959 isolate of subtype C with R5 tropism in human PBMC cells assessed as inhibition of p24 antigen production after 7 days by ELISA; conditions: Human immunodeficiency virus 1, BAL, 168 h
MT2 = assay: Cytotoxicity against human MT2 cells after 4 days by XTT assay; format: cell-based; conditions: mt2, 96 h
Summary of the method: (§4)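 Cells (5 × 10⁵/mL) incubated with graded compound at 37 °C for 4 days, then XTT (1 mg/mL) with 0.02 µM PMS added. A450 read after 4 h; CC50 by CalcuSyn. Triplicate.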

Rattus norvegicus [17] = assay: Half life in Sprague-Dawley rat at 20 mg/kg, intragastric gavage; format: ADME, organism-based; set-up: dose 20 mg/kg, route intragastric; conditions: in vivo, po; summary of the method: as §2
[18] = system: Human immunodeficiency virus 1; assay: Antiviral activity against HIV Lai with X4 tropism infected human MT4 cells assessed as inhibition of p24 antigen production after 4 days by ELISA; format: functional, organism-based; conditions: Human immunodeficiency virus 1, M:B_Lai, MT4, 96 h
Summary of the method: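 1 × 10⁴ MT-4 cells infected with HIV-1 Lai (100 TCID50) in RPMI 1640/10% FBS with graded compound overnight. Medium then replaced with compound-free medium. Supernatant lysed with Triton X-100 on day 4 and p24 measured by sandwich ELISA (A450) against recombinant p24 standard. Triplicate; EC50 by CalcuSyn.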

[19] = system: Human immunodeficiency virus 1; assay: Antiviral activity against HIV1 BAL BCF02 isolate of group O with R5 tropism in human PBMC cells assessed as inhibition of p24 antigen production after 4 days by ELISA; format: functional, organism-based; conditions: Human immunodeficiency virus 1, BAL, 96 h
[20] = Selectivity index, ratio of CC50 for human MT2 cells to EC50 for HIV1 3B; format: toxicity, cell-based; conditions: read-out: Ratio CC50/EC50
[21] = system: Human immunodeficiency virus 1; assay: Antiviral activity against HIV1 92UG001 isolate of subtype D with X4R5 tropism in human PBMC cells assessed as inhibition of p24 antigen production after 4 days by ELISA; format: functional, organism-based; conditions: Human immunodeficiency virus 1, PBMC, 96 h
[22] = Selectivity index, ratio of CC50 for human MT4 cells to EC50 for HIV1 Lai; format: toxicity, cell-based
Summary of the method: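 Ratio of XTT CC50 (4-day MT-4 exposure) to p24-ELISA EC50 against HIV-1 Lai in MT-4 cells.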

[23] = Clearance in Sprague-Dawley rat at 20 mg/kg, intragastric gavage; format: ADME, organism-based; set-up: dose 20 mg/kg, route intragastric; conditions: in vivo, po; summary of the method: as §2
[24] = Half life in Sprague-Dawley rat at 2 mg/kg, iv; format: ADME, organism-based; set-up: dose 2 mg/kg, route intravenous; conditions: in vivo; summary of the method: as §2
[25] = Ratio of EC50 for multidrug-resistant HIV1 with reverse transcriptase 41 L, 67N, 210W, 215Y, 184V, 103N mutation to EC50 for wild type HIV1 3B; format: functional; summary of the method: as §3
[26] = system: Human immunodeficiency virus 1; assay: Antiviral activity against HIV1 94UG103 isolate of subtype A with X4R5 tropism in human PBMC cells assessed as inhibition of p24 antigen production after 7 days by ELISA; conditions: Human immunodeficiency virus 1, PBMC, 168 h
[27] = system: Human immunodeficiency virus 1; assay: Antiviral activity against HIV1 BAL RU570 isolate of subtype G with R5 tropism in human PBMC cells assessed as inhibition of p24 antigen production after 4 days by ELISA; format: functional, organism-based; conditions: Human immunodeficiency virus 1, BAL, 96 h
MT4 = assay: Cytotoxicity against human MT4 cells after 4 days by XTT assay; format: cell-based; conditions: mt4, 96 h; summary of the method: as §4
Rattus norvegicus [28] = assay: Volume of distribution in Sprague-Dawley rat at 20 mg/kg, intragastric gavage; format: ADME, organism-based; set-up: dose 20 mg/kg, route intragastric; conditions: in vivo, po; summary of the method: as §2
[29] = system: Human immunodeficiency virus 1; assay: Antiviral activity against HIV1 3B with X4 tropism infected human MT2 cells assessed as inhibition of p24 antigen production after 4 days by ELISA; format: functional, organism-based; conditions: Human immunodeficiency virus 1, 3B, MT2, 96 h; summary of the method: as §1
Rattus norvegicus [30] = assay: AUC (0 to t) in Sprague-Dawley rat at 2 mg/kg, iv; format: ADME, organism-based, Plasma; set-up: dose 2 mg/kg, route intravenous; conditions: in vivo; summary of the method: as §2

Cc1cc(=O)oc2c3c(ccc12)OC(C)(C)[C@H](OC(=O)[C@@]12CC[C@](C)(C(=O)O1)C2(C)C)[C@@H]3OC(=O)[C@@]12CC[C@](C)(C(=O)O1)C2(C)C
pEC50 [1]: 8.82
pIC50 (H9): 4.63
selectivity ratio [2]: 15700

Cc1c(CO)c(=O)oc2c3c(ccc12)OC(C)(C)[C@H](OC(=O)C12CCC(C)(C(=O)O1)C2(C)C)[C@@H]3OC(=O)C12CCC(C)(C(=O)O1)C2(C)C (some centres not stated)
selectivity ratio [2]: 6220

Cc1ccnc2c1NC(=O)c1cccnc1N2C1CC1 [NEVIRAPINE]
pEC50 [3]: < 4.83
pEC50 [4]: < 4.83
pEC50 [5]: < 4.83

Cc1c(CC#N)c(=O)oc2c3c(ccc12)OC(C)(C)[C@H](OC(=O)[C@@]12CC[C@](C)(C(=O)O1)C2(C)C)[C@@H]3OC(=O)[C@@]12CC[C@](C)(C(=O)O1)C2(C)C
AUC (Rattus norvegicus [6]): 348067.29 µg/L/min
pEC50 [3]: 6.37
CC50 (PBMC): > 150 µM
pEC50 [7]: 5.66
EC90 [7]: 3.76 µM
pEC50 [8]: 6.70
Ratio EC50 [9]: 14.4
clearance [10]: 10 mL/min/kg
pEC50 [1]: 8.62
Vd [11]: 2.34 L/kg
EC90 [12]: 3.06 µM
F (Rattus norvegicus [13]): 17.8%
Ratio EC50 [14]: 2.13
pEC50 [4]: 5.74
pEC50 [15]: 5.29
EC90 [15]: 9.22 µM
pEC50 [16]: 6.06
CC50 (MT2): 40.8 µM
t1/2 (Rattus norvegicus [17]): 2.78 h
pEC50 [5]: 5.41
pEC50 [18]: 5.82
pEC50 [19]: 5.00
EC90 [19]: 18.1 µM
selectivity ratio [20]: 86.1
pEC50 [21]: 6.01
EC90 [21]: 5.23 µM
selectivity ratio [22]: > 66
CL/F [23]: 58 mL/min/kg
half-life [24]: 1.62 h
Ratio EC50 [25]: 8.96
pIC50 (H9): < 4.43
pEC50 [26]: 6.08
EC90 [26]: 1.63 µM
pEC50 [27]: 5.49
EC90 [27]: 8.93 µM
CC50 (MT4): > 100 µM
selectivity ratio [2]: 15400
Vd (Rattus norvegicus [28]): 8.19 L/kg
pEC50 [29]: 6.33
AUC (Rattus norvegicus [30]): 195270.08 µg/L/min
